Assay outcomes (PubChem BioAssay)
This is a sample that favours compounds with a hit; in the whole collection about 5.5% have one here.
STAT3 inh-1 = inhibitors of IL-6 induced STAT3 signaling. U3A cells, IL-6 STAT3-luciferase reporter, luminescence; host cell line lacks STAT1. inhibition, % at 5.5 µM. 190,000 tested, 0.89% active. AID 862;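 active = inhibition above the mean inhibition across all screened compounds plus 3 SD, cut at about 44% in these data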
KCC2 mod = modulates chloride dependent transport by human KCC2; AID 1456; Q9H2X9; KCC2 cells, thallium flux FluoZin-2 fluorescence; 190,000 tested, 2.2% active; B-score of Tl+ flux slope (higher = more flux/activation; lower = inhibition) at 10 µM;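 active = thallium flux slope and its plate-corrected score both differing from the plate sample mean at a set confidence after two filtering rounds, in either direction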;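 note: slope of fluorescence scaled to starting intensity during 10 to 20 s after thallium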
STAT3 act = STAT3 signaling activation; U3A cells, IL-6 STAT3-luciferase reporter, luminescence; 100% = signal with IL-6 EC80 alone; activation (% of control), % at 5.6 µM; 190,000 tested, 0.91% active;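 active = activation above the screen-wide mean of compound activation plus 3 SD, cut at about 130% in these data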
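Test system: STAT3-luciferase reporter U3A cells; Detection: reporter luminescence signal; Times: 1 h compound pre-exposure, 6 h IL-6 stimulation, 37 °C; Benchmarks: IL-6-only high control; Also added: IL-6 stimulus at 33 ng/mL final.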
STAT1 inh = STAT1 signaling inhibition; inhibition, % at 5.5 µM; NIH 3T3 STAT1-luciferase reporter, IFN-gamma, luminescence; AID 920; 200,000 tested, 0.35% active;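 active = inhibition above a set limit, the mean inhibition across all tested compounds plus 3 SD, cut at about 34% in these data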
STAT1 activator = STAT1 signaling activation. NIH 3T3 STAT1-luciferase reporter, IFN-gamma, luminescence; 100% = IFN-gamma alone, no compound. activation (% of control), % at 5.5 µM. 200,000 tested, 2.6% active. AID 932;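 active = activation above the screen-wide mean activation plus 3 SD, cut at about 130% in these data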
HSV augment = increases HSV replication in cells | HSV replication augmentation in cells, fold increase | maximum fold increase | 220,000 tested, 0.005% active | AID 1956; in the data active = maximum fold increase above about 1.5; inconclusive = no clear call, values can overlap the other calls; tested in PC3 cells
STAT3 inh-2 = confirmation of STAT3 signaling inhibitors; shares compounds with STAT3 inh-1; U3A cells, IL-6 STAT3 luciferase reporter, luminescence; cell line lacks STAT1; inhibition, % at 5.7 µM; 1,200 tested, 45% active; AID 1265;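 active = inhibition above the hit cutoff computed for the primary STAT3 screen, cut at about 44% in these data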
NFkB inh 2 = inhibits NF-kappaB, counter-screen to STAT3 inhibitors. AID 1308. HEK293T NF-kB luciferase reporter, TNF-alpha induced. inhibition, % at 5.7 µM. shares compounds with STAT3 inh-1. 1,200 tested, 36% active;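 active = inhibition above the mean of solvent-only control wells plus 3 SD, cutoff set per campaign, cut at about 13% in these data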
STAT1 inh STAT3c = inhibits STAT1, counter-screen to STAT3 inhibitors; inhibition, % at 5.7 µM; NIH 3T3 STAT1-luciferase reporter, IFN-gamma induced, luminescence; 1,200 tested, 27% active; AID 1317; shares compounds with STAT3 inh-1;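 active = inhibition above the mean plus 3 SD of solvent-only control wells, limit set per screening run, cut at about 16% in these data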
Hits are given with their value; n = inactive; u = inconclusive; x = no result shown.

SMILES | STAT3 inh-1 | KCC2 mod | STAT3 act | STAT1 inh | STAT1 activator | HSV augment | STAT3 inh-2 | NFkB inh 2 | STAT1 inh STAT3c
CCOC(=O)c1sc(NC(=O)c2cc3ccccc3o2)nc1C | 46.7 | n | n | n | 141.7 | n | n | n | n
c1ccc(-c2nnc(CSc3nnc(-c4cccs4)o3)o2)cc1 | n | n | n | n | n | n | x | x | x
COc1ccccc1C(=O)NC(CCSC)C(=O)NC1CCCCCC1 (stereo unspecified) | n | n | n | n | n | n | x | x | x
Cc1ccc(NC(=O)c2ccc3c(c2)OCCO3)cc1 | 77 | n | n | n | n | n | n | n | n
Cc1sc2ncnc(NCC(C)(C)N3CCOCC3)c2c1C | 47.2 | n | n | n | n | n | 56.0 | 15.5 | 18.5
CC(C)Cn1c(N)c(C(=O)COC(=O)CC23CC4CC(CC(C4)C2)C3)c(=O)n(C)c1=O | 70 | n | n | n | n | n | 73 | 24 | 24
CCN(CCCNC(=O)CCc1nc(-c2ccc(OC)cc2)no1)c1cccc(C)c1 | n | x | n | n | n | n | x | x | x
Cc1ccccc1Cn1cc(NC(=O)c2cc(C3CC3)on2)cn1 | x | x | x | x | x | n | x | x | x
O=C(/C=C/c1cccs1)N1CCN(c2ccc(O)cc2)CC1 | n | n | n | n | n | n | x | x | x
Cc1cc(C=C2C(=O)c3ccccc3C2=O)c(C)n1-c1ccccc1 | 75 | x | n | n | n | n | n | n | n
O=C(NCCc1ccccc1)c1ccc([N+](=O)[O-])cc1 | 44.5 | n | n | n | n | x | n | n | n
CCC(CC)C(=O)N=C1SC2CS(=O)(=O)CC2N1CCc1ccc(OC)cc1 (stereo unspecified) | n | x | n | n | n | n | x | x | x
COc1ccc(Cl)cc1-c1n[nH]c(=S)n1C1CCCCC1 | n | n | n | n | n | u | x | x | x
CC(C)CCNC(=O)CCCc1ccccc1 | n | n | n | n | n | n | x | x | x
Brc1ccc(C2=Nn3c(Cn4nnc5ccccc54)nnc3SC2)cc1 | x | n | x | x | x | n | x | x | x
O=C(Nc1ccc2c(c1)C(=O)N(CC1CCCO1)C2=O)c1ccc(Cl)c(Cl)c1 (stereo unspecified) | 72.2 | n | n | n | n | x | 61.6 | 14.5 | n
O=C(Nc1ccc(NC(=O)c2cc3ccccc3o2)cc1)c1ccc2c(c1)OCCO2 | 47 | n | n | n | n | n | 51 | 54 | 23
COc1ccc(C(=O)Oc2cc(/C=N/NC(N)=S)ccc2OC)cc1 | n | n | n | n | n | n | x | x | x
COc1ccc(-c2nsc3c(N4CCCCC4)ncnc23)cc1 | 101.9 | n | n | n | n | n | 75.5 | 59.7 | n
O=C(Nc1ccc(N2CCN(C(=O)c3ccccc3)CC2)cc1)c1cc2ccccc2o1 | 63 | n | n | n | n | n | 59 | 14 | n
Cc1ccsc1C(=O)Nc1ccc2c(c1)OCCO2 | 55 | n | n | n | n | n | n | n | n
CCOC(=O)c1sc(Nc2ccccc2Cl)nc1C | x | n | x | x | x | n | x | x | x
Cc1cccc(C(=O)CC(=O)c2cc(Cl)ccc2O)c1 | n | x | n | n | n | n | x | x | x
Cc1nn(-c2ccccc2)c(C)c1C(=O)OCC(=O)Nc1ccc2c(c1)OCO2 | n | n | n | n | n | n | x | x | x
S=c1[nH]nc(-c2ccco2)n1/N=C/c1ccccn1 | n | n | n | n | n | n | x | x | x
Cc1ccc(NC(=O)N2CCN(Cc3ccc4c(c3)OCO4)CC2)cc1 | n | x | n | n | n | n | x | x | x
Cc1cc(/C=C2\Cc3ccccc3C2=O)c(C)n1-c1ccccc1 | 71 | n | n | n | n | n | n | n | n
CCOC(=O)c1oc2ccc(S(=O)(=O)Nc3ccc4c(c3)n(C)c(=O)n4C)cc2c1C | 60 | n | n | n | n | n | 57 | n | n
